Laboratory results published in ChEMBL document CHEMBL4342493, “Design and Optimization of 3'-(Imidazo[1,2-a]pyrazin-3-yl)-[1,1'-biphenyl]-3-carboxamides as Selective DDR1 Inhibitors” (ACS Med Chem Lett, 2020).

Experiments:
NCI-H1299 [1] = experiment: Antiinvasive activity against human H1299 cells at 1.25 uM after 24 hrs by crystal violet staining based transwell assay relative to control; type: functional; settings: NCI-H1299, 24 h
Procedure, shortened: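 H1299 NSCLC cells; transwell invasion assay over 24 h with compound at 1.25, 2.5 and 5.0 μM; invasion expressed relative to blank control.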

Homo sapiens = species: Homo sapiens; experiment: Selectivity index, ratio of IC50 for human recombinant full length His-tagged Bcr-Abl expressed in baculovirus expression system using tyrosine-2 peptide as substrate after 1 hr in presence of […] ATP by FRET based Z'-LYTE assay to IC50 for recombinant human GST-tagged DDR1 catalytic domain (440 to 876 residues) expressed in baculovirus expression system using Fluorescein-poly GAT as substrate incubated for 1 hr in presence of ATP by LanthaScreen Eu kinase assay
Procedure, shortened: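 Ratio of Bcr-Abl IC50 to DDR1 IC50. Bcr-Abl was measured by FRET-based Z′-Lyte assay and DDR1 by LanthaScreen Eu kinase assay. Each IC50 is the mean of three independent experiments, with variation <20%.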

[2] = molecular target: T1, Discoidin domain-containing receptor 2 (Homo sapiens, UniProt Q16832); experiment: Binding affinity to wild type human partial length DDR2 (V555 to E855 residues) expressed in mammalian expression system after 1 hr by Kinomescan method
T1 sequence (Q16832 whole entry): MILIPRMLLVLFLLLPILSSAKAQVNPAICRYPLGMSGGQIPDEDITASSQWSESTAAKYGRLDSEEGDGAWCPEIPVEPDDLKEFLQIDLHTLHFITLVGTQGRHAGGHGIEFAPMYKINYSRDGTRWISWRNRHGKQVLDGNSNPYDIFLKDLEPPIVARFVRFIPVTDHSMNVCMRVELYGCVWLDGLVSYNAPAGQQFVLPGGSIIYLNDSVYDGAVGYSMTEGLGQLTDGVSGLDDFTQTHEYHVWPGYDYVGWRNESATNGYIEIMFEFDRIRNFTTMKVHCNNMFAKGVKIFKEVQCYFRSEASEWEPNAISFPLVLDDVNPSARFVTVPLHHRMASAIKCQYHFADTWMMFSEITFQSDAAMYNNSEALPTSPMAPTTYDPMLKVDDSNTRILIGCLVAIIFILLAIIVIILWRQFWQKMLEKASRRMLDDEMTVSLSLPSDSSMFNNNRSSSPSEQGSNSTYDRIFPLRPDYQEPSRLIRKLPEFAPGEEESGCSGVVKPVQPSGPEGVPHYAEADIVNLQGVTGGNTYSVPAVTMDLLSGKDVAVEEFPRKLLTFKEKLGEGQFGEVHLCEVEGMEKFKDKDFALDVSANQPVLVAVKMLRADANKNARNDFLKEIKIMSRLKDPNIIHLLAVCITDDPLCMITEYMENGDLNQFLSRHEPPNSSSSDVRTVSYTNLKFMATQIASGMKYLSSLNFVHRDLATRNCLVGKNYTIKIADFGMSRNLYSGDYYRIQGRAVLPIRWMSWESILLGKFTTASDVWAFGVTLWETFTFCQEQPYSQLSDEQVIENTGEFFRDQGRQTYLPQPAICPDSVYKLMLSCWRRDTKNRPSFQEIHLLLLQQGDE
Procedure, shortened: (§1)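 KINOMEscan binding; Kd determined for DDR1 and the off-target kinases DDR2, CAMK1D, CLK4 and TTK.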

[3] = molecular target: Epithelial discoidin domain-containing receptor 1 (Homo sapiens, UniProt Q08345); experiment: Inhibition of human wild type partial length DDR1 (R565 to V876 residues) expressed in bacterial expression system assessed as residual enzyme activity at 200 nM after 1 hr by Kinomescan method relative to control
[4] = molecular target: T2, Discoidin domain-containing receptor 2 (Homo sapiens) (UniProt Q16832); experiment: Inhibition of wild type human partial length DDR2 (V555 to E855 residues) expressed in mammalian expression system assessed as residual enzyme activity at 200 nM after 1 hr by Kinomescan method relative to control
T2 sequence (whole entry): T1 sequence (Q16832 whole entry)

NCI-H1299 [5] = experiment: Antimigratory activity against human H1299 cells assessed as reduction in wound closure at 2.5 uM after 24 hrs by bright field microscopic based wound healing assay relative to control; type: functional; settings: NCI-H1299, 24 h
Procedure, shortened: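 Wound healing (scratch) migration assay in H1299 cells at 1.25, 2.5 and 5.0 μM; wound closure compared with blank control groups.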

[6] = molecular target: T3, Dual specificity protein kinase TTK (Homo sapiens, UniProt P33981); experiment: Binding affinity to wild-type human partial length TTK (N505 to V798 residues) expressed in bacterial expression system after 1 hr by Kinomescan method; procedure, shortened: as §1
T3 sequence (P33981 whole entry): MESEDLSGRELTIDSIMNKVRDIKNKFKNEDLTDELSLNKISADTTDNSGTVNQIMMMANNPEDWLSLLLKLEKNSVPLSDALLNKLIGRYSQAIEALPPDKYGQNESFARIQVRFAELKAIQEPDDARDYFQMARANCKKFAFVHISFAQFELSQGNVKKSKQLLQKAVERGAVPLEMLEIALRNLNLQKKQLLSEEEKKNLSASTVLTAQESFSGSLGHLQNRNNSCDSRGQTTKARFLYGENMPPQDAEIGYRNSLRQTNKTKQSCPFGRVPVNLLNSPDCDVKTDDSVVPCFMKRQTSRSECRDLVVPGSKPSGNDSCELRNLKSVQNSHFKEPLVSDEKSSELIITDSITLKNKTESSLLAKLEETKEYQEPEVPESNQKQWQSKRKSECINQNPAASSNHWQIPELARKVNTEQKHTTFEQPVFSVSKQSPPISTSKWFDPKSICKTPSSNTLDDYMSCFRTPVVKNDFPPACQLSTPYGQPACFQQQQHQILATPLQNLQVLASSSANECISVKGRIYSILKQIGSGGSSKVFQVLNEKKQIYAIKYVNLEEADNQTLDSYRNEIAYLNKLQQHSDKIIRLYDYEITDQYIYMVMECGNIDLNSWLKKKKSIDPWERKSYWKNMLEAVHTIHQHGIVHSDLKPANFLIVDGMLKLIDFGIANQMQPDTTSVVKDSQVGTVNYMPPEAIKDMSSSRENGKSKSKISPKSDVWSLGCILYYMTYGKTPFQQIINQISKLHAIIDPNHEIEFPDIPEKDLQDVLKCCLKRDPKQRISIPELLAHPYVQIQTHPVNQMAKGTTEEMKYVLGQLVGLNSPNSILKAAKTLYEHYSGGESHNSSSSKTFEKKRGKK

[7] = molecular target: T4, Calcium/calmodulin-dependent protein kinase type 1D (Homo sapiens, UniProt Q8IU85); experiment: Binding affinity to wild-type human partial length CAMK1D (M1 to K299 residues) expressed in bacterial expression system after 1 hr by Kinomescan method; procedure, shortened: as §1
Target sequence in this assay (Q8IU85 whole entry, the tested form may be a part): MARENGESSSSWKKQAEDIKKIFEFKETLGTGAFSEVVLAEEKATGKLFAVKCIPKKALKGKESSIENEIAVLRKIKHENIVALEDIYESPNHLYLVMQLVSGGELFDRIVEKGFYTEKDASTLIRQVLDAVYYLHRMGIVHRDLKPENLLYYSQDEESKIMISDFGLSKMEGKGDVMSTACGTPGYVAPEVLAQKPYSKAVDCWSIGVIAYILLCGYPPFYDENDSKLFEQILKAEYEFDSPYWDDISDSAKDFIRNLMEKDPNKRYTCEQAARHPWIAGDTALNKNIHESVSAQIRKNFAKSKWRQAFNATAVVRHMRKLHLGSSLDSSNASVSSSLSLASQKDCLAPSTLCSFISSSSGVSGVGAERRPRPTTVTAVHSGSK

[8] = molecular target: T4, Calcium/calmodulin-dependent protein kinase type 1D; experiment: Inhibition of wild-type human partial length CAMK1D (M1 to K299 residues) expressed in bacterial expression system assessed as residual enzyme activity at 200 nM after 1 hr by Kinomescan method relative to control
Target sequence in this assay (Q8IU85 whole entry, looked up, the tested form may be a part): as the sequence (Q8IU85 whole entry, the tested form may be a part) above

[9] = molecular target: Dual specificity protein kinase CLK4 (Homo sapiens, UniProt Q9HAZ1); experiment: Binding affinity to wild-type human partial length CLK4 (R135 to K481 residues) expressed in bacterial expression system after 1 hr by Kinomescan method; procedure, shortened: as §1
[10] = molecular target: Mast/stem cell growth factor receptor Kit (Homo sapiens, UniProt P10721); experiment: Inhibition of human recombinant His-tagged c-Kit cytoplasmic domain (544 to 976 residues) expressed in baculovirus expression system using Ser/Thr 6 peptide as substrate after 1 hr in presence of 300 uM ATP by FRET based Z'-LYTE assay
Mast/stem cell growth factor receptor Kit, sequence (P10721 whole entry, the tested form may be a part): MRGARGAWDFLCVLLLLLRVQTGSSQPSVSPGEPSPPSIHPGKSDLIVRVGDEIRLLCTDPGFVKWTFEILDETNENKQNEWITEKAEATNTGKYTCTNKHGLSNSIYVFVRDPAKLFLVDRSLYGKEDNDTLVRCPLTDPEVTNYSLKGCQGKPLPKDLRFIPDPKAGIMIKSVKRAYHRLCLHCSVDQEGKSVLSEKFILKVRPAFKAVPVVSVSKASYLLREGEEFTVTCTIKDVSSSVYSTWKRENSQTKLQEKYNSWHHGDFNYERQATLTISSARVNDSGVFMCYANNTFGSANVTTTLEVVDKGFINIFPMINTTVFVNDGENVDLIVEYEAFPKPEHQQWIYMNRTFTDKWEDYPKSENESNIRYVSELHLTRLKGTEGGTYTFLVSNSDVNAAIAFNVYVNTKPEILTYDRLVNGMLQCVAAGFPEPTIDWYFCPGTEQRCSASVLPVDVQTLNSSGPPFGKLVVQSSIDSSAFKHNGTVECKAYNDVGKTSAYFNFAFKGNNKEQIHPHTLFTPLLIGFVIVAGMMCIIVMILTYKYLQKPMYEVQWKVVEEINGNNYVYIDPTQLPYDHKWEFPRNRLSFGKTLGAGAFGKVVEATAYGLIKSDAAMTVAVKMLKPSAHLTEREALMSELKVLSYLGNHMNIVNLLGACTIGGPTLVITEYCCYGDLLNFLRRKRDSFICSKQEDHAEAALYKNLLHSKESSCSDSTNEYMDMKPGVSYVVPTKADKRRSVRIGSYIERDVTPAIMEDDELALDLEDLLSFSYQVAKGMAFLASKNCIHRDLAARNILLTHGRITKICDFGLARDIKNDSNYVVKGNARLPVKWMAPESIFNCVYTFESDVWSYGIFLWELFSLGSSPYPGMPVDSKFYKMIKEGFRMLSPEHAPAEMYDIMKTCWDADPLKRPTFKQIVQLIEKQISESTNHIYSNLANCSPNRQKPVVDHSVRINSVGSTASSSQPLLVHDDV

Dual specificity protein kinase CLK4, sequence (Q9HAZ1 whole entry, the tested form may be a part): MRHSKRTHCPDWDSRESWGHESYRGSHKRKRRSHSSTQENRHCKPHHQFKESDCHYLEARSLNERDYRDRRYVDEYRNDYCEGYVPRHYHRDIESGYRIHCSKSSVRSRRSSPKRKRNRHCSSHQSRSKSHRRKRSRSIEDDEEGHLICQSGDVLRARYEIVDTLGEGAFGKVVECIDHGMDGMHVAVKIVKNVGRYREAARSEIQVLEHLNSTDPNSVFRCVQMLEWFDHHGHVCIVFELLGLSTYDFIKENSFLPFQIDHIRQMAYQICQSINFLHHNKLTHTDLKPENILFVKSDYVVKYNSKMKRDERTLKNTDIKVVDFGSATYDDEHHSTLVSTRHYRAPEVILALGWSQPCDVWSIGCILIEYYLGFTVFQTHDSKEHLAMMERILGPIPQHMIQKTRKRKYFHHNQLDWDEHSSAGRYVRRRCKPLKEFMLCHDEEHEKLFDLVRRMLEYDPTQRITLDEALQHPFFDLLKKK
Epithelial discoidin domain-containing receptor 1, sequence (Q08345 whole entry, the tested form may be a part): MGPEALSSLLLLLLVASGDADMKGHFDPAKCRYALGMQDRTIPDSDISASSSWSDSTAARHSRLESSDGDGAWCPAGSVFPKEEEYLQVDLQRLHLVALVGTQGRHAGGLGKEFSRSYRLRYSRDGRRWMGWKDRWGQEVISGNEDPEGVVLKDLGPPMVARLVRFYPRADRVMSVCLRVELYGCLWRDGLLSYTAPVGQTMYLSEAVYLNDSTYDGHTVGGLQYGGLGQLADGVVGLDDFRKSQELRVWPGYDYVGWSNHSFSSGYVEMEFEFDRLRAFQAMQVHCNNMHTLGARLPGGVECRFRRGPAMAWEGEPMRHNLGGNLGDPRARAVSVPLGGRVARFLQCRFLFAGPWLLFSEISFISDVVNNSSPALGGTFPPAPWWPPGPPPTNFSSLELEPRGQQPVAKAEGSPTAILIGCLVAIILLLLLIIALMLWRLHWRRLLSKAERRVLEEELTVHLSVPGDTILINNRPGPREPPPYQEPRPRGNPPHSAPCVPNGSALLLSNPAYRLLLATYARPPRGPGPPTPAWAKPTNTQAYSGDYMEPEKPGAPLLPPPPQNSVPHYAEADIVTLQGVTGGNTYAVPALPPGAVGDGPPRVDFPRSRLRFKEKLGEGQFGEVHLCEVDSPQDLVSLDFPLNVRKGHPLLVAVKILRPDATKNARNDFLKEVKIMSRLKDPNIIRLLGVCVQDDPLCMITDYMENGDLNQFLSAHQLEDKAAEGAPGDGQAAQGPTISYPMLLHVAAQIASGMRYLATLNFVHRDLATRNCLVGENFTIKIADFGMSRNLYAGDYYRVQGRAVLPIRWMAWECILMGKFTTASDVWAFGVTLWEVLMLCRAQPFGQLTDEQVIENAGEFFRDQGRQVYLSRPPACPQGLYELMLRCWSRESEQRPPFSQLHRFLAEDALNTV

Structure (SMILES): CCc1ccc(C(=O)Nc2cc(F)cc(C(F)(F)F)c2)cc1-c1cc(C)cc(-c2cnc3cnccn23)c1
- inhibition at 1.25 µM (NCI-H1299 [1]): 17%
- Ratio IC50 (Homo sapiens): 420
- Kd [2]: 0.086 µM
- Activity [3]: 0%
- Activity [4]: 15%
- inhibition at 2.5 µM (NCI-H1299 [5]): 60%
- Kd [6]: > 1 µM
- Kd [7]: > 1 µM
- Activity [8]: 0.9%
- Kd [9]: > 1 µM
- IC50 [10]: > 10 µM
